Assay outcomes deposited in PubChem by SRMLSC.
HUVEC prolif 384 = blocks proliferation of human endothelial cells; viability, % at 10 µM (by protocol); HUVEC proliferation, CellTiter-Glo luminescence, 72 h; hits give low values; AID 648; 86,000 tested, 1.1% active;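 active means viability at or below 30%; inactive means viability above 30%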;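 further: 100% = median luminescence of DMSO-only cell control wells on each plate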
H69AR inhibit = blocks growth of human H69AR lung tumor cells | H69AR lung tumor viability, ATP luminescence, 72 h; hits give low values | AID 598 | 85,000 tested, 6% active | viability, % at 10 µM;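 active means viability at or below 40%; inactive means viability above 40%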;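 further: multidrug resistant small cell line overexpressing MRP-1 efflux transporter; 100% = mean luminescence of untreated control wells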
HCT116 bCat-KO = beta-catenin-lacking colon tumor cell growth suppression | HCT116 beta-catenin knockout viability, CellTiter-Glo, 60 h; hits give low values | viability, % at 10 µM | AID 818 | 140,000 tested, 1.5% active;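 active means viability at or under a set limit, the compound median less 4 SD, cut at about 6% in these data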;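 further: 0% = Hyamine 1622 control at 20 µM and 100% = untreated cell control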
HCT116 PTEN-null = suppresses growth of cells with PTEN deletion. HCT116 PTEN-null viability, CellTiter-Glo, 60 h; hits give low values. viability, % at 10 µM. 140,000 tested, 1.2% active. AID 827;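 active means viability at or below a set limit, 4 SD under the median of all tested compounds, cut at about 3.7% in these data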;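 further: PTEN knockout HCT116 line with beta catenin targeted HCT116 as companion control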
Fibroblast inh = blocks proliferation of human lung fibroblasts. viability, % at 10 µM. 85,000 tested, 1.1% active. LL 47 human lung fibroblast viability, ATP luminescence; hits give low values;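 active means viability at or below 50% in the single dose screen; inactive means viability above 50%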;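 further: compound exposure lasted 72 h before the ATP readout; 100% = median luminescence of untreated cell-only wells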
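material = human LL 47 lung fibroblast cells | dosing = compounds added from tenfold dosing solution, 0.1% DMSO final | timing = overnight cell rest, 72 h compound treatment at 37 °C | measured by = CellTiter-Glo luminescence measuring cellular ATP | evaluation = % viability versus median cells-only luminescence | control set = cell-only wells, no compound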
* marks the source's active call; other numbers are inactive results. This is one part of a sample in which hits are shown more often than they occur.

What do the screens show for `CC1=CC(=NOC(=O)c2cccc([N+](=O)[O-])c2)C=C(C)C1=O`?
HUVEC prolif 384: 96.3; H69AR inhibit: 73.9; HCT116 bCat-KO: 8.7; HCT116 PTEN-null: 26.9; Fibroblast inh: 91.0

How did OC(CN1CCN(c2ccccn2)CC1)Cn1c2ccc(Cl)cc2c2cc(Cl)ccc21 (stereo not given) do in these assays?
HUVEC prolif 384: 41.2; H69AR inhibit: 1.3*; HCT116 bCat-KO: 13.0; HCT116 PTEN-null: 11.9; Fibroblast inh: 94.1

What do the screens show for `COc1ccc(CCN2C(=O)c3[nH]nc(-c4ccccc4O)c3C2c2ccccc2)cc1OC` (stereo not given)?
HUVEC prolif 384: 78.5; H69AR inhibit: 39.0*; HCT116 bCat-KO: 23.5; HCT116 PTEN-null: 27.2; Fibroblast inh: 89.7

How did O=C(C1CCCCC1)N1CCC(c2nc3c(nnn3Cc3ccccc3Cl)c(=O)[nH]2)CC1 do in these assays?
HUVEC prolif 384: 64.3; H69AR inhibit: 38.9*; Fibroblast inh: 89.3

How did Cc1ccc(C)c(N2CCN(CCCNC(=O)Cn3cc4c(n3)CCCCC4)CC2)c1 do in these assays?
HUVEC prolif 384: 21.9*; H69AR inhibit: 50.5; HCT116 bCat-KO: 2.1*; HCT116 PTEN-null: 1.7*; Fibroblast inh: 83.9

What do the screens show for `O=C(Nc1ccccc1)OCc1cc(-c2ccccc2Cl)on1`?
HCT116 bCat-KO: 90.9; HCT116 PTEN-null: 90.1

How did Cc1nn(-c2ccccn2)c2nc(-c3cccs3)cc(C(=O)NCc3ccco3)c12 do in these assays?
HUVEC prolif 384: 71.0; H69AR inhibit: 15.8*; HCT116 bCat-KO: 63.5; HCT116 PTEN-null: 66.0; Fibroblast inh: 101.0

Results for COc1ccc(CN(C(=O)CSc2nnc(-c3c[nH]c4ccccc34)o2)c2ccc(F)cc2)cc1OC ?
HUVEC prolif 384: 18.0*; H69AR inhibit: 11.1*; HCT116 bCat-KO: 6.2; HCT116 PTEN-null: 4.5; Fibroblast inh: 51.4

What do the screens show for `Cc1ccc(C(=O)Oc2oc(-c3ccco3)nc2C=Nc2ccccc2)cc1`?
HUVEC prolif 384: 68.8; H69AR inhibit: 38.6*; HCT116 bCat-KO: 92.9; HCT116 PTEN-null: 91.6; Fibroblast inh: 90.4

Results for C=CCN1C(=O)N(/C=C/C)c2cccc3cccc1c23 ?
HUVEC prolif 384: 97.8; H69AR inhibit: 93.5; HCT116 bCat-KO: 93.2; HCT116 PTEN-null: 96.0; Fibroblast inh: 98.7

How did C[C@]12CC[C@@H]3c4ccc(O)cc4CC[C@H]3[C@@H]1CCC2=O do in these assays?
HUVEC prolif 384: 77.8; H69AR inhibit: 81.3; HCT116 bCat-KO: 77.7; HCT116 PTEN-null: 75.5; Fibroblast inh: 92.9

Results for COc1ccc(C2=CC(c3ccc(OC)c(OC)c3)n3nnnc3N2)c(OC)c1 (stereo not given) ?
HUVEC prolif 384: 114.1; H69AR inhibit: 28.0*; HCT116 bCat-KO: 78.6; HCT116 PTEN-null: 72.4; Fibroblast inh: 94.1

Results for N#CCSc1nc2ccccc2c2nc3ccccc3n12 ?
HCT116 bCat-KO: 5.8*; HCT116 PTEN-null: 8.8

What do the screens show for `Nc1c(C(=O)Nc2ccc3c(c2)OCCO3)nnn1CCc1ccccc1`?
HUVEC prolif 384: 63.0; H69AR inhibit: 37.2*; HCT116 bCat-KO: 39.7; HCT116 PTEN-null: 30.4; Fibroblast inh: 41.1*

Results for Cc1cc2c(c(=O)n1Cc1cccnc1)C(c1cccs1)C(C#N)=C(N)O2 (stereo not given) ?
HUVEC prolif 384: 92.0; H69AR inhibit: 31.6*; HCT116 bCat-KO: 107.3; HCT116 PTEN-null: 93.9; Fibroblast inh: 97.0

How did c1ccc2[nH]c(-c3ccnc4ccccc34)nc2c1 do in these assays?
HUVEC prolif 384: 94.3; H69AR inhibit: 48.1; HCT116 bCat-KO: 90.6; HCT116 PTEN-null: 98.5; Fibroblast inh: 104.0

What do the screens show for `Cc1ccccc1NC(NC(=O)OCCn1c([N+](=O)[O-])cnc1C)C(Cl)(Cl)Cl` (stereo not given)?
HCT116 bCat-KO: 93.6; HCT116 PTEN-null: 92.9

How did CCCCCn1c(SCC#N)nc2cc(C(=O)NC3CCCCC3)ccc2c1=O do in these assays?
HUVEC prolif 384: 67.1; H69AR inhibit: 53.4; Fibroblast inh: 47.7*

What do the screens show for `CCOC(=O)N1CCC(NC(=O)c2cc(C(=O)NC3CCCC3)ccc2CO)CC1`?
HUVEC prolif 384: 113.2; H69AR inhibit: 102.4; HCT116 bCat-KO: 90.0; HCT116 PTEN-null: 92.9; Fibroblast inh: 87.6

What do the screens show for `COc1ccccc1C(=O)/C=C/c1ccc(N2CCCCC2)c([N+](=O)[O-])c1`?
HCT116 bCat-KO: 1.5*; HCT116 PTEN-null: 1.4*

What do the screens show for `C#CCN1C(=O)C(O)(CC(=O)c2cccc(OC)c2)c2ccccc21` (stereo not given)?
HUVEC prolif 384: 92.9; H69AR inhibit: 19.9*; HCT116 bCat-KO: 33.8; HCT116 PTEN-null: 19.3; Fibroblast inh: 101.6
